Data reported in ChEMBL document CHEMBL1158182, “Antifungal activity of chalcones: a mechanistic study using various yeast strains” (Eur J Med Chem, 2008).

Tests used:
Type in all cases: functional
Ogataea angusta [1] = experiment: Antifungal activity against Hansenula polymorpha R3 with rgh3 genotype by agar dilution method
Summary of the method: (§1)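 H. polymorpha strains were tested by agar dilution on rich YPD agar at 37 °C. Compound stocks in 96% EtOH were mixed into the medium to give […]. Cells were suspended in water, serially diluted to 10^9, 10^7, 10^5 and 10^3 cells/ml, and applied to the agar with a metal replicator. MIC was read from growth.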

Ogataea angusta [2] = experiment: Antifungal activity against Hansenula polymorpha CD1 with ade1 leu2 cds1 genotype by agar dilution method; summary of the method: as §1
Saccharomyces cerevisiae [3] = experiment: Antifungal activity against haploid Saccharomyces cerevisiae 1169 by agar dilution method
Summary of the method: (§2)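 S. cerevisiae and K. lactis strains were tested by agar dilution on rich YPD agar at 30 °C. Compound stocks in 96% EtOH were added to the medium to give […]. Cells were suspended in water, serially diluted to 10^9–10^3 cells/ml, and plated with a metal replicator. MIC was read from growth.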

Saccharomyces cerevisiae [4] = experiment: Antifungal activity against haploid Saccharomyces cerevisiae Sigma 1278b by agar dilution method; summary of the method: as §2
Saccharomyces cerevisiae [5] = experiment: Antifungal activity against haploid Saccharomyces cerevisiae FY4 by agar dilution method; summary of the method: as §2
Ogataea angusta [6] = experiment: Antifungal activity against Hansenula polymorpha M2 with met2 genotype by agar dilution method; summary of the method: as §1
Saccharomyces cerevisiae [7] = experiment: Antifungal activity against haploid Saccharomyces cerevisiae YSH1170 by agar dilution method; summary of the method: as §2
Ogataea angusta [8] = experiment: Antifungal activity against Hansenula polymorpha M4 with met4 genotype by agar dilution method; summary of the method: as §1
Ogataea angusta [9] = experiment: Antifungal activity against Hansenula polymorpha CRD2 with leu2 CDR2 genotype by agar dilution method; summary of the method: as §1
Kluyveromyces lactis [10] = experiment: Antifungal activity against Kluyveromyces lactis 2-19B with MATalpha ura lys arg genotype by agar dilution method; summary of the method: as §2
Saccharomyces cerevisiae [11] = experiment: Antifungal activity against haploid Saccharomyces cerevisiae 2180 by agar dilution method; summary of the method: as §2
Saccharomyces cerevisiae [12] = experiment: Antifungal activity against diploid Saccharomyces cerevisiae 1a by agar dilution method; summary of the method: as §2
Ogataea angusta [13] = experiment: Antifungal activity against Hansenula polymorpha CD3 with ade1 leu2 cds3 genotype by agar dilution method; summary of the method: as §1
Saccharomyces cerevisiae [14] = experiment: Antifungal activity against diploid Saccharomyces cerevisiae 29a by agar dilution method; summary of the method: as §2
Ogataea angusta [15] = experiment: Antifungal activity against Hansenula polymorpha WT1 with ade1 ura3 genotype by agar dilution method; summary of the method: as §1
Ogataea angusta [16] = experiment: Antifungal activity against Hansenula polymorpha MC1 with met2 cys1 genotype by agar dilution method; summary of the method: as §1
Ogataea angusta [17] = experiment: Antifungal activity against Hansenula polymorpha AS1 with arg1 gsh2delta genotype by agar dilution method; summary of the method: as §1
Ogataea angusta [18] = experiment: Antifungal activity against Hansenula polymorpha D22 with arg1/arg1 ade1/ADE1 leu2/leu2 URA3/ura3 CYS1/cys1 genotype by agar dilution method; summary of the method: as §1
Saccharomyces cerevisiae [19] = experiment: Antifungal activity against haploid Saccharomyces cerevisiae 1S by agar dilution method; summary of the method: as §2
Saccharomyces cerevisiae [20] = experiment: Antifungal activity against haploid Saccharomyces cerevisiae 10560-6B by agar dilution method; summary of the method: as §2
Saccharomyces cerevisiae [21] = experiment: Antifungal activity against haploid Saccharomyces cerevisiae YSH1171 by agar dilution method; summary of the method: as §2
Ogataea angusta [22] = experiment: Antifungal activity against Hansenula polymorpha AU05 with ade3 ura3 genotype by agar dilution method; summary of the method: as §1
Ogataea angusta [23] = experiment: Antifungal activity against Hansenula polymorpha CD2 with ade1 leu2 cds2 genotype by agar dilution method; summary of the method: as §1
Ogataea angusta [24] = experiment: Antifungal activity against Hansenula polymorpha 2a with arg1 leu2 ura3 cys1 genotype by agar dilution method; summary of the method: as §1
Kluyveromyces lactis [25] = experiment: Antifungal activity against Kluyveromyces lactis 2-18B with MATalpha metA1 ura3 leu2 genotype by agar dilution method; summary of the method: as §2
Ogataea angusta [26] = experiment: Antifungal activity against Hansenula polymorpha 2b with arg1 ade1 leu2 genotype by agar dilution method; summary of the method: as §1
Ogataea angusta [27] = experiment: Antifungal activity against Hansenula polymorpha WT2 with ade1 met6 genotype by agar dilution method; summary of the method: as §1
Kluyveromyces lactis [28] = experiment: Antifungal activity against Kluyveromyces lactis 1-6A with MATalpha uraA lys arg genotype by agar dilution method; summary of the method: as §2

Measured: MIC

O=C(/C=C/c1ccc(Cl)cc1)c1ccc(Cl)cc1 [4',4-DICHLOROCHALCONE]
> 40 µg/mL: all assays above

COc1ccc(/C=C/C(=O)c2ccc(Cl)cc2)cc1
> 40 µg/mL: all assays above

O=C(/C=C/c1ccc(O)cc1)c1ccccc1 [4-HYDROXYCHALCONE]
> 40 µg/mL: all assays above

Cc1ccc(/C=C/C(=O)c2ccc(Cl)cc2)cc1
> 40 µg/mL: all assays above

COc1cccc(/C=C/C(=O)c2ccc(Cl)cc2)c1O
> 40 µg/mL: all assays above

O=C(/C=C/c1ccc(O)c(O)c1)c1ccc(Cl)cc1
> 40 µg/mL: all assays above

N#Cc1ccc(/C=C/C(=O)c2ccc(Cl)cc2)cc1
> 40 µg/mL: all assays above

COc1ccc(/C=C/C(=O)c2ccc(Cl)cc2)cc1O
> 40 µg/mL: all assays above

O=C(/C=C/c1ccc([N+](=O)[O-])cc1)c1ccc(Cl)cc1
> 40 µg/mL: all assays above

O=C(/C=C/C=C/c1ccccc1)c1ccc(Cl)cc1
> 40 µg/mL: all assays above

COc1cc(/C=C/C(=O)c2ccc(Cl)cc2)cc(OC)c1O
> 40 µg/mL: all assays above
